Among the data in the array DNA melting data of Ke et al. (doi:10.1101/2024.01.08.574731) are folding enthalpy and Tm values, retold here.

Series [1] is described as follows: folding enthalpy; higher = less favourable; fluorescence melt of hairpins on a sequencing array, two-state fit. The following applies: sodium 0.088 M. The method in brief: (§1)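 Folding enthalpy and melting temperature were estimated with bootstrapped two-state fits and combined across four replicates by inverse-variance weighting, with fitted temperatures raised by 9.35 °C to match UV melts. The data were Cy3 fluorescence of library hairpins, with annealed Cy3 and quencher oligos, on a sequenced MiSeq flow cell in 50 mM Na-HEPES pH 8.0, 25 mM NaCl, imaged in 2.5 °C steps up to 60 °C and normalised to pre-quench Cy3 and control constructs.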

The nature of series [2]: melting temperature; fluorescence melt of hairpins on a sequencing array, two-state fit, raised by 9.35 °C to match UV melts. The following applies: sodium 0.088 M. The method in brief: as §1

Turning to GCACAGCGAAAGCCCTGC (((..((....))..))), in series [1], the folding enthalpy is -8.82 kcal/mol. In addition, the Tm in series [2] stood at 32.1 °C.
The like results for GATAACCGAAAGGTGATC (((.(((....))).))) were, in that order, -27.9 kcal/mol and 47.8 °C.
On the same counts, the results for GATATAACGAAAGTTATC (((..(((....)))))) are -15.6 kcal/mol and 30.6 °C.
Turning to GACTCTCCGAAAGGAGTC (((..(((....)))))), the folding enthalpy in series [1] was -9.54 kcal/mol. Besides, the Tm in series [2] was 35.3 °C.
The like results for GGCACACGAAAGTGGCC (((.(((....)))))) were, in that order, -23.2 kcal/mol and 62.2 °C.
The like results for GAGTAGCCGAAAGGCCTC (((..(((....)))))) were, in that order, -10.7 kcal/mol and 38.4 °C.
On the same counts, the results for GTGAACGGAAACGTTCGC (.(((((....))))).) are -28.9 kcal/mol and 56.9 °C.
For GACTCCGAAAGGAGTGTC ((((((....)))..))), the folding enthalpy in series [1] was -12.3 kcal/mol. In addition, in series [2], the Tm was determined as 58.4 °C.
On the same counts, the results for GATCGTTGTGACGATC ((((((....)))))) are -41 kcal/mol and 60.2 °C.
On the same counts, the results for GGAGTTCCGAAAGGATCC (((..(((....)))))) are -12.8 kcal/mol and 31 °C.
On the same counts, the results for GATCATAGCCATGATC ((((((....)))))) are -44.5 kcal/mol and 47.5 °C.
As for GCGAACCTCGC ((((...)))), the folding enthalpy in series [1] is -17.7 kcal/mol. For the same sequence, the Tm in series [2] was 46 °C.
For GTGTACGAAAGTACCCAC ((((((....)))..))), the folding enthalpy in series [1] is -10.3 kcal/mol. For the same sequence, the Tm in series [2] worked out at 31.9 °C.
The like results for GGATGCGAAAGCAAGTCC ((((((....)))..))) were, in that order, -13.7 kcal/mol and 35.5 °C.
On the same counts, the results for GTATCCGAAAGGATTTAC ((((((....)))..))) are -12 kcal/mol and 30.6 °C.
Turning to AAGTTGAAAAACTT (((((....))))), the folding enthalpy in series [1] is -10.6 kcal/mol. Further, the Tm in series [2] is 35.4 °C.
For the sequence GTACATGGAAACACGTAC ((((.((....)).)))), the folding enthalpy in series [1] was -21.9 kcal/mol. The Tm in series [2] amounted to 36.2 °C.
As for GATCTTATAGAAGATC ((((((....)))))), in series [1], the folding enthalpy was -30 kcal/mol. Besides, in series [2], the Tm is 39.5 °C.
Regarding GATCTTCTCAAAGATC ((((((....)))))), the folding enthalpy in series [1] was -33.4 kcal/mol. The Tm in series [2] was found to be 45.2 °C.
The like results for GATCGGAATACCGATC ((((((....)))))) were, in that order, -33.1 kcal/mol and 56.6 °C.
On the same counts, the results for GATCAGGCAGCTGATC ((((((....)))))) are -34.2 kcal/mol and 52.4 °C.
On the same counts, the results for GCGCCAGGAAACTGGTGC ((.((((....)))).)) are -30.6 kcal/mol and 65 °C.
For GATCCCATAGGGGATC ((((((....)))))), in series [1], the folding enthalpy is -32.9 kcal/mol. In addition, the Tm in series [2] came out at 60.4 °C.
The like results for GCGATGCGAAAGCCTAGC ((.(.((....)).).)) were, in that order, -21.8 kcal/mol and 45 °C.
For GTACTCCGAAAGGACTAC (((.(((....))).))), the folding enthalpy in series [1] was -14.1 kcal/mol. For the same sequence, the Tm in series [2] was 33.2 °C.
In the case of GCACGGCGAAAGCGGGGC ((.(.((....)).).)), in series [1], the folding enthalpy is -31.5 kcal/mol. In series [2], the Tm was 64.9 °C.
The like results for GTGAACGAAAGTTGCCAC ((((((....)))..))) were, in that order, -9.75 kcal/mol and 25.9 °C.
GATCACAGTTGTGATC ((((((....)))))): the folding enthalpy in series [1] is -35.7 kcal/mol. In series [2], the Tm was found to be 60.4 °C.
Consider GACCAAGGAAACTCGGTC ((((.((....)).)))), for which the folding enthalpy in series [1] is -29.3 kcal/mol. Besides, the Tm in series [2] turned out to be 37.8 °C.
On the same counts, the results for GATCCTCGAAGGATC ((((((...)))))) are -26.7 kcal/mol and 50.1 °C.
The like results for GATGGAGGAAACCCCATC (((((.(....).))))) were, in that order, -31.6 kcal/mol and 43 °C.
On the same counts, the results for GACTCGAAAGAGTC (((((....))))) are -32.1 kcal/mol and 61.2 °C.
In the case of GCTGAATCGAAAGATAGC (((..(((....)))))), the folding enthalpy in series [1] is -17.3 kcal/mol. Also, the Tm in series [2] amounted to 31.9 °C.
With GCGGCCTACCGC ((((....)))), in series [1], the folding enthalpy was -29.4 kcal/mol. Moreover, the Tm in series [2] was determined as 55.8 °C.
The like results for GCACGCGAAAGCGTATGC ((((((....)))..))) were, in that order, -13.3 kcal/mol and 50.9 °C.
On the same counts, the results for GCACTTCGAAAGAACTGC (((.(((....))).))) are -22.1 kcal/mol and 34.4 °C.
For the sequence GGCGACGAAAGTCTCGCC ((((((....)))..))), in series [1], the folding enthalpy is -25.7 kcal/mol. Besides, the Tm in series [2] was 55.2 °C.
As for GTGCACGAAAGTGGCCAC ((((((....)))..))), in series [1], the folding enthalpy was -13.3 kcal/mol. Moreover, in series [2], the Tm was 40.6 °C.
With GGGAGGGGAAACCCTCTC (.(((((....))))).), the folding enthalpy in series [1] was -20.2 kcal/mol. Besides, the Tm in series [2] came out at 52.2 °C.
The like results for GGGGCGACGAAAGTCCCC (((..(((....)))))) were, in that order, -16.4 kcal/mol and 56 °C.
In the case of GATCTGTTCACAGATC ((((((....)))))), the folding enthalpy in series [1] was -35.1 kcal/mol. Further, the Tm in series [2] was 56.9 °C.
On the same counts, the results for GATCATAGTAATGATC ((((((....)))))) are -37.2 kcal/mol and 47.3 °C.
The like results for GACAGAGGAAACCCTGTC (((((.(....).))))) were, in that order, -32.9 kcal/mol and 42.5 °C.
On the same counts, the results for GTGTGCGAAAGCAACCAC ((((((....)))..))) are -14.3 kcal/mol and 38.8 °C.
As to GAGTACGAAAGTAGCTC ((((((....))).))), the folding enthalpy in series [1] is -23.3 kcal/mol. In series [2], the Tm came to 37.5 °C.
On the same counts, the results for GCTTTGCCGAAAGGCAGC (((..(((....)))))) are -8.46 kcal/mol and 35.8 °C.
The like results for GATCACCTGAGTGATC ((((((....)))))) were, in that order, -35.8 kcal/mol and 57 °C.
The like results for TACTGGAAACAGTA (((((....))))) were, in that order, -15.8 kcal/mol and 36.8 °C.
Turning to GAGTCCCGAAAGGGCCTC (((.(((....))).))), the folding enthalpy in series [1] was -26.6 kcal/mol. In series [2], the Tm turned out to be 52.4 °C.
The like results for GTTCGGGGAAACTCGGAC ((.((.(....).)).)) were, in that order, -25.6 kcal/mol and 39 °C.
Regarding GTATTTCCGAAAGGATAC (((..(((....)))))), the folding enthalpy in series [1] is -11.8 kcal/mol. Moreover, the Tm in series [2] came out at 26 °C.
On the same counts, the results for GATCGGAGCGCCGATC ((((((....)))))) are -31.4 kcal/mol and 55 °C.
On the same counts, the results for GGGCACGAAAGTGTGCCC ((((((....)))..))) are -27.1 kcal/mol and 64.5 °C.
GAATTGGGAAACCAGTTC (((.(((....))).))): the folding enthalpy in series [1] is -30.1 kcal/mol. For the same sequence, the Tm in series [2] is 39.4 °C.
On the same counts, the results for GAGGAAGCGAAAGCTCTC (((..(((....)))))) are -13.7 kcal/mol and 35.4 °C.
